In ChEMBL document CHEMBL4387708, “Enhancement of Benzothiazoles as Pteridine Reductase-1 Inhibitors for the Treatment of Trypanosomatidic Infections” (J Med Chem, 2019):
In brackets after ≈: the same amount, converted by molar mass.

Legend:
Cytochrome P450 1A2 = biological target: T1, Cytochrome P450 1A2 (Homo sapiens, UniProt P05177); assay: Inhibition of human CYP1A2 expressed in baculovirus infected insect cells using beetle D-luciferin as substrate preincubated for 30 mins followed by NADPH addition and measured after 30 mins by CYP450-Glo assay
T1 sequence (P05177 whole entry): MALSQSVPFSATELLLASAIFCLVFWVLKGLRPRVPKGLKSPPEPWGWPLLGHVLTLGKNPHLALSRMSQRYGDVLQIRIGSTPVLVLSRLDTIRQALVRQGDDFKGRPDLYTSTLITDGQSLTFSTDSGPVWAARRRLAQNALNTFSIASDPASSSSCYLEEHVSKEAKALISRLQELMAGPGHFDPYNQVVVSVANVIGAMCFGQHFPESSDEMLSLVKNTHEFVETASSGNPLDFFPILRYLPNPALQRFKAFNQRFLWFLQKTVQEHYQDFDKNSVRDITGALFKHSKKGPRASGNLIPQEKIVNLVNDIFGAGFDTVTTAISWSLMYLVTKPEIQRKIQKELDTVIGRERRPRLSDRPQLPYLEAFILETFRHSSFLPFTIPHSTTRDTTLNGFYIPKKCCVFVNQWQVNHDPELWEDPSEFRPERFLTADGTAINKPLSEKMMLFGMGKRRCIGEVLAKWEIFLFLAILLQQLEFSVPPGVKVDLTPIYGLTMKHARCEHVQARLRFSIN

Cytochrome P450 2D6 = Cytochrome P450 2D6 (Homo sapiens, UniProt P10635); assay: Inhibition of human CYP2D6 expressed in baculovirus infected insect cells using beetle D-luciferin as substrate preincubated for 30 mins followed by NADPH addition and measured after 30 mins by CYP450-Glo assay
Cytochrome P450 2C19 = Cytochrome P450 2C19 (Homo sapiens, UniProt P33261); assay: Inhibition of human CYP2C19 expressed in baculovirus infected insect cells using beetle D-luciferin as substrate preincubated for 30 mins followed by NADPH addition and measured after 30 mins by CYP450-Glo assay
[1] = Cmax in BALB/c mouse at 20 mg/kg, po by LC-MS analysis; assay type: ADME, organism-based; set-up: dose 20 mg/kg, route oral; settings: in vivo
Outline: (§1)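 Snapshot PK in healthy BALB/c mice. Free compound given in 8% DMSO at 1 mg/kg IV or 20 mg/kg per os; for the formulated arm it was solubilized with hydroxypropyl-β-cyclodextrin (50%) and given at 20 mg/kg per os. Plasma levels were quantified by LC-MS on a C18 column with triple-quadrupole ESI detection in positive ion mode.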

[2] = Cmax in BALB/c mouse at 20 mg/kg, po co-formulated with hydroxypropyl-beta-cyclodextrin by LC-MS analysis; assay type: ADME, organism-based; set-up: dose 20 mg/kg, route oral; settings: in vivo; outline: as §1
[3] = Selectivity index ratio of IC50 for mitochondrial toxicity in human 786-O cells to EC50 for growth inhibition of Trypanosoma brucei bloodstream forms; assay type: cell-based; settings: read-out: Ratio IC50/EC50
[4] = Half-life in BALB/c mouse at 1 mg/kg, iv by LC-MS analysis; assay type: ADME, organism-based; settings: in vivo; outline: as §1
hERG = assay: Selectivity index ratio of IC50 for human ERG to EC50 for growth inhibition of Trypanosoma brucei bloodstream forms; assay type: toxicity; settings: read-out: Ratio IC50/EC50
[5] = Thermodynamic solubility of the compound in phosphate buffered saline after 24 hrs by spectrophotometric method; assay type: physicochemical; settings: read-out: Therm_solubility
Outline: (§2)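 Over-saturated suspensions (theoretical maximum 100 µg/mL) in water, PBS, PBS + 10% DMSO or PBS + 50% DMSO were stirred at 1200 rpm for 24 h at 25 °C. They were filtered at 0.2 µm and diluted 1:1 with ACN. Concentration was quantified by UV using a molar extinction coefficient determined at 340 nm.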

[6] = Clearance in BALB/c mouse at 20 mg/kg, po by LC-MS analysis; assay type: ADME, organism-based; settings: in vivo; outline: as §1
[7] = biological target: T2, Pteridine reductase 1 (Leishmania major) (UniProt Q01782); assay: Inhibition of Leishmania major pteridine reductase 1 at 50 uM using di-hydrobiopterine as substrate in presence of NADPH relative to control
T2 sequence (whole entry): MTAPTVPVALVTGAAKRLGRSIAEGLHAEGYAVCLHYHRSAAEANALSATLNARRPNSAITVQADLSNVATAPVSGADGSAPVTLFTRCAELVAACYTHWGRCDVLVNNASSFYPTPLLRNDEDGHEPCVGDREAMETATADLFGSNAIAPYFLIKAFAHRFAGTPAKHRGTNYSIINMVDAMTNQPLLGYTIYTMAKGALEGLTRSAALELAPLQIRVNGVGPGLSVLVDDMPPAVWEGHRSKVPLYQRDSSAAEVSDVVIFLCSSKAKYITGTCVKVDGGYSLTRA
Outline: (§3)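 Photometric PTR1 assay with NADPH and dihydrobiopterin substrate. H₄B formation is coupled non-enzymatically to cytochrome c reduction, read as signal increase at 550 nm.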

CYP2C9 = assay: Selectivity index ratio of IC50 for CYP2C9 (unknown origin) to EC50 for growth inhibition of Trypanosoma brucei bloodstream forms; assay type: toxicity; settings: read-out: Ratio IC50/EC50
[8] = Selectivity ratio of IC50 for Leishmania major pteridine reductase 1 to IC50 for N-terminal His-tagged Trypanosoma brucei pteridine reductase 1
[9] = Cytotoxicity against human THP1 cells after 72 hrs by MTT assay; assay type: cell-based, THP-1; settings: read-out: NOAEL
Cytochrome P450 2C9 = Cytochrome P450 2C9 (Homo sapiens, UniProt P11712); assay: Inhibition of human CYP2C9 expressed in baculovirus infected insect cells using beetle D-luciferin as substrate preincubated for 30 mins followed by NADPH addition and measured after 30 mins by CYP450-Glo assay
[10] = Mitochondrial toxicity in human 786-O cells measured after 6 hrs by MitoTracker Red chloromethyl-X-rosamine based assay; assay type: cell-based, 786-0
[11] = Half-life in BALB/c mouse at 20 mg/kg, po co-formulated with hydroxypropyl-beta-cyclodextrin by LC-MS analysis; assay type: ADME, organism-based; settings: in vivo; outline: as §1
[12] = Clearance in BALB/c mouse at 20 mg/kg, po co-formulated with hydroxypropyl-beta-cyclodextrin by LC-MS analysis; assay type: ADME, organism-based; settings: in vivo; outline: as §1
[13] = Thermodynamic solubility of the compound in pure water after 24 hrs by spectrophotometric method; assay type: physicochemical; settings: read-out: Therm_solubility; outline: as §2
Pteridine reductase 1 = biological target: T3, Pteridine reductase 1 (Leishmania major, UniProt Q01782); assay: Inhibition of Leishmania major pteridine reductase 1 using di-hydrobiopterine as substrate in presence of NADPH; settings: read-out: IC50; outline: as §3
T3 sequence (Q01782 whole entry): T2 sequence (whole entry)

[14] = AUC in BALB/c mouse at 20 mg/kg, po by LC-MS analysis; assay type: ADME, organism-based; settings: in vivo; outline: as §1
[15] = AUC in BALB/c mouse at 20 mg/kg, po co-formulated with hydroxypropyl-beta-cyclodextrin by LC-MS analysis; assay type: ADME, organism-based; settings: in vivo; outline: as §1
Trypanosoma brucei = assay: Inhibition of N-terminal His-tagged Trypanosoma brucei pteridine reductase 1 at 50 uM using di-hydrobiopterine as substrate measured at 1 min interval for 50 mins in presence of NADPH relative to control; outline: as §3
[16] = Cytotoxicity against human U2OS cells assessed as reduction in cell number; assay type: cell-based
[17] = Selectivity index ratio of GI50 for human U2OS cells to EC50 for growth inhibition of Trypanosoma brucei bloodstream forms; assay type: toxicity; settings: read-out: Ratio GI50/EC50

Cytochrome P450 2C9, sequence (P11712 whole entry): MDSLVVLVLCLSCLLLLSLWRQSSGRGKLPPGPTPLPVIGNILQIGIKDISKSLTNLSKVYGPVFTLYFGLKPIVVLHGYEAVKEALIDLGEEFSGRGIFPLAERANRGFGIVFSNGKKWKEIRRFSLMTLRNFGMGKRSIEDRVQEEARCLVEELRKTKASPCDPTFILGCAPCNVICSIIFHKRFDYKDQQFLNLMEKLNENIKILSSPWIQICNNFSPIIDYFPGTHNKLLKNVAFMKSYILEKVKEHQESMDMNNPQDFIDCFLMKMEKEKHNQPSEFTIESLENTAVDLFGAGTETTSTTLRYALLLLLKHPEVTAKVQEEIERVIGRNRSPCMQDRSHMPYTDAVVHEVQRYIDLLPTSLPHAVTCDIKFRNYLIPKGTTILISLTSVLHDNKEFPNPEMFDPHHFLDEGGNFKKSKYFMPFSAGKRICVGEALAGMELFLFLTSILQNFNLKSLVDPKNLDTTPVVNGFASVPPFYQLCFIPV
Cytochrome P450 2C19, sequence (P33261 whole entry): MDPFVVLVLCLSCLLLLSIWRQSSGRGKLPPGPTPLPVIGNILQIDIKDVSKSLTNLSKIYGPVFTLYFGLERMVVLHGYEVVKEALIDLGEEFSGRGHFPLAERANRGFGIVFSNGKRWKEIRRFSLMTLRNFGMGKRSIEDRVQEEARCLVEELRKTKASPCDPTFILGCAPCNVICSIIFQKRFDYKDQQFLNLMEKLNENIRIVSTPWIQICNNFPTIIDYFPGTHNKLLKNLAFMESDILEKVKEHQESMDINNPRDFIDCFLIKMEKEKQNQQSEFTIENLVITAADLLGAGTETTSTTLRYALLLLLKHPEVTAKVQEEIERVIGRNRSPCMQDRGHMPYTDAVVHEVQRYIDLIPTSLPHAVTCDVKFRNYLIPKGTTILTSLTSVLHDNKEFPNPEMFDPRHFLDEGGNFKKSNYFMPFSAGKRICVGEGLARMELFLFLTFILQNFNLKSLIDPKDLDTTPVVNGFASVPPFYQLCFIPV
Cytochrome P450 2D6, sequence (P10635 whole entry): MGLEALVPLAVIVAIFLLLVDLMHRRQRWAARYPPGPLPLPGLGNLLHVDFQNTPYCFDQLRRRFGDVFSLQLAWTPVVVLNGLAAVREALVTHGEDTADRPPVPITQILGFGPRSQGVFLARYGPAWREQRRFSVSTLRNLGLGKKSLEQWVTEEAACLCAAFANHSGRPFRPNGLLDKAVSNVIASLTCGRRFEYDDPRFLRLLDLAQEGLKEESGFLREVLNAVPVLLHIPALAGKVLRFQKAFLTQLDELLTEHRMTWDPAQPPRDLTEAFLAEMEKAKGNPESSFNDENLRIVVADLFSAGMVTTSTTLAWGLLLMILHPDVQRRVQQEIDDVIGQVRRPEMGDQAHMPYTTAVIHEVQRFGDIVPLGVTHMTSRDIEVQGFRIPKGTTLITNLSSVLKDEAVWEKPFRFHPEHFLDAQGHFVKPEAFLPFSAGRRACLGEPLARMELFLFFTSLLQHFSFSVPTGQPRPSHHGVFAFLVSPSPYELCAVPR

Nc1nc2ccc(C(=O)NCc3ccccc3)cc2s1
IC50 (Cytochrome P450 1A2): > 25 µM
IC50 (Cytochrome P450 2D6): 10 to 25 µM
IC50 (Cytochrome P450 2C19): > 25 µM
Cmax [1]: 826 ng/mL
Cmax [2]: 13 µM
selectivity ratio [3]: > 10
half-life [4]: 3.45 h
selectivity ratio (hERG): > 10
solubility thermodynamic at 24 h [5]: 10.9 µg/mL (≈ 38.6 µM)
CL/F [6]: 68 mL/min/kg
inhibition [7]: > 60%
selectivity ratio (CYP2C9): > 10
Ratio IC50 [8]: 2 to 100
MNTC at 72 h [9]: > 25 µM
IC50 (Cytochrome P450 2C9): > 25 µM
IC50 at 6 h [10]: > 25 µM
half-life [11]: 34.8 h
CL/F [12]: 41 mL/min/kg
solubility thermodynamic at 24 h [13]: 13.1 µg/mL (≈ 46.3 µM)
IC50 (Pteridine reductase 1): 61.3 µM
AUC [14]: 4690 ng·h/mL
AUC [15]: 7930 ng·h/mL
inhibition (Trypanosoma brucei): > 60%
GI50 [16]: > 25 µM
selectivity ratio [17]: > 10
